We go through three compounds from publication PMC9880397 (Heliyon, 2023).

Common to all, as to type: cell-based
The test system of assay [1] is MCF-7 human breast cancer cells. The experiment in a line: SRB cytotoxicity assay, MCF-7 cells. The note with it: for IC50: MCF7, 48 h, read-out: IC50 against MCF-7 cells. The method, boiled down: (§1)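 Cells from ATCC, seeded at about […] in fresh medium at 37 ᵒC and <5% CO2. After 24 h, a DMSO series of test compound (up to 100 μg/mL) was added, then incubated 48 h. Read-out was A570, with DMSO control set as 100% viability.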
In general terms: In SRB staining, fixed cells bind dye roughly in proportion to their protein.

Assay [2] relates to HCT-116 (Colon) human cancer cells. The experiment in a line: SRB cytotoxicity assay, HCT-116 cells. To be noted: HCT-116, read-out: % Viability of cancer cells HCT-116. The method, boiled down:
as §1

The test system of assay [3] is HEPG-2 (Liver) human cancer cells. As to the kind of experiment: SRB cytotoxicity assay, HEPG-2 cells. The method, boiled down: as §1
The subject of assay [4] is A-549 (Lung) human cancer cells. The experiment in a line: SRB cytotoxicity assay, A-549 cells. To be noted: A549, read-out: % Viability of cancer cells A-549. The method, boiled down: as §1
Setting [5] is: MCF7, read-out: % Viability of cancer cells MCF-7.
The mark [6] stands for this setting: HepG2, read-out: % Viability of cancer cells HEPG-2.

In general, IC50 refers to the concentration that gives 50% inhibition. Regarding `COc1cccc2c1C(=O)c1c(O)c3c(c(O)c1C2=O)C[C@@](O)(C(=O)CO)C[C@@H]3O[C@H]1C[C@H](N)[C@H](O)[C@H](C)O1` [Doxorubicin, doxorubicin, reference compound], in assay [1], the IC50 was determined as 9.66 µM.
A word on the viability: it is a per cent measure of how many cells are alive, often set against a control. Regarding `O=[N+]([O-])c1ccc(NC(=S)NN=Cc2ccccn2)cc1` [HL^1, 4-(4-Nitrophenyl)-1-((pyridin-2-yl)methylene)thiosemicarbazide], the 50% inhibitory concentration (IC50) in assay [1] is 52.4 µM; in assay [3] (HepG2, 48 h, read-out: IC50 against HEPG-2 cells), 80 µM. Besides, the viability at 41.5 µM was 60% in assay [1] (setting [5]), 80% in assay [2], 76% in assay [3] (setting [6]) and 71.9% in assay [4]. Further, the viability at 83 µM in assay [1] (setting [5]) came out at 26.4%; in assay [2] it was 76%; in assay [3] (setting [6]), 48%; in assay [4], 70.7%. The viability at 124.5 µM in assay [1] (setting [5]) amounted to 23.2%; in assay [2] it was 63.6%; in assay [3] (setting [6]) it was 39.2%; in assay [4], 69.6%. The viability at 166 µM is 9.6% in assay [1] (setting [5]), 60.4% in assay [2], 33.2% in assay [3] (setting [6]) and 64.1% in assay [4].
For the compound `COc1ccc(OC)c(NC(=S)NN=Cc2ccccn2)c1` [HL^2, 4-(2,5-Dimethoxyphenyl)-1-((pyridin-2-yl)methylene)thiosemicarbazide], in assay [1], the IC50 was determined as 145 µM.
